Assay results published in ChEMBL document CHEMBL3817832, “Optimizing Ligand Efficiency of Selective Androgen Receptor Modulators (SARMs)” (ACS Med Chem Lett, 2016).
In brackets after ≈: the same amount, converted by molar mass.

System: not listed separately
Experiment: Oral bioavailability in Wistar Han rat at 10 mg/kg, administered as single dose via oral gavage by LC-MS/MS analysis
Assay type: ADME, organism-based
Details: in vivo

Structure (SMILES)	bioavailability [%]
CCC(O)(c1ccc(C#N)c(C(F)(F)F)c1)C(F)(F)F (stereo not drawn)	70
N#Cc1ccc(C(O)(C2CC2)C(F)(F)F)cc1Cl (stereo not drawn)	80
N#Cc1ccc(C(O)(c2cocn2)C(F)(F)F)cc1C(F)(F)F (stereo not drawn)	83
Cc1c(C(O)(C2CC2)C(F)(F)F)ccc(C#N)c1C(F)(F)F (stereo not drawn)	37
Cc1c(C(O)(c2cocn2)C(F)(F)F)ccc(C#N)c1C(F)(F)F (stereo not drawn)	100
N#Cc1ccc(C(O)(C2CC2)C(F)(F)F)cc1C(F)(F)F (stereo not drawn)	86

System: not listed separately
Experiment: Half life in Wistar Han rat at 5 mg/kg, administered as single dose via oral gavage by LC-MS/MS analysis
Assay type: ADME, organism-based
Details: in vivo

Structure (SMILES)	half-life [h]
CCC(O)(c1ccc(C#N)c(C(F)(F)F)c1)C(F)(F)F (stereo not drawn)	83
N#Cc1ccc(C(O)(C2CC2)C(F)(F)F)cc1Cl (stereo not drawn)	18
N#Cc1ccc(C(O)(c2cocn2)C(F)(F)F)cc1C(F)(F)F (stereo not drawn)	8
Cc1c(C(O)(C2CC2)C(F)(F)F)ccc(C#N)c1C(F)(F)F (stereo not drawn)	10
Cc1c(C(O)(c2cocn2)C(F)(F)F)ccc(C#N)c1C(F)(F)F (stereo not drawn)	5.5
N#Cc1ccc(C(O)(C2CC2)C(F)(F)F)cc1C(F)(F)F (stereo not drawn)	20

Molecular target: T1, Androgen receptor (Homo sapiens, UniProt P10275)
T1 sequence (P10275 whole entry): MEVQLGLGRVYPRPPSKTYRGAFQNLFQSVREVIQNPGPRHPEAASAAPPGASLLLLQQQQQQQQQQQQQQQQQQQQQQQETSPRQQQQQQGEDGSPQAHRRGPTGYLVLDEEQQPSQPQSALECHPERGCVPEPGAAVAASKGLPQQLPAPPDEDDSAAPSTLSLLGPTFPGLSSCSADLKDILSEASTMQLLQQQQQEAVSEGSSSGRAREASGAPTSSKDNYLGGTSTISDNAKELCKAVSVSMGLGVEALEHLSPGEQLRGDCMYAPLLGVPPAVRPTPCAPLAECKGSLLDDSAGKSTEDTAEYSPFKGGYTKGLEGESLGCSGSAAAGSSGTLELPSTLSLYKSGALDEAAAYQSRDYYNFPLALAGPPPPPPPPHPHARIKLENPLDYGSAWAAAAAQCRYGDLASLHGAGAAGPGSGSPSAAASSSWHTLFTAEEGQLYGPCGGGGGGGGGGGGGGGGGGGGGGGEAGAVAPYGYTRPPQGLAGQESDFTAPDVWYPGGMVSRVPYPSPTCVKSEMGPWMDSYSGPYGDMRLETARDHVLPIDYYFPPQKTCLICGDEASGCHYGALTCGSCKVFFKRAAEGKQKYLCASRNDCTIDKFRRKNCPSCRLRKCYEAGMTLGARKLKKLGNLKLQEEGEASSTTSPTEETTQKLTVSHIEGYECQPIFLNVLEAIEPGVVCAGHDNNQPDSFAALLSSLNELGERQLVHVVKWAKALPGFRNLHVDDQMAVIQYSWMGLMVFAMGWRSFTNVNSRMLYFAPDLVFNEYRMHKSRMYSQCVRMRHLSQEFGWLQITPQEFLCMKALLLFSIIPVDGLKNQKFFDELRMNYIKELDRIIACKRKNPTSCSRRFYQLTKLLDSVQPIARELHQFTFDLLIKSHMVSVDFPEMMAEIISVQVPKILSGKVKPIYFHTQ
Experiment: Modulation of human androgen receptor expressed in African green monkey CV1 cells after 24 hrs by luciferase reporter gene assay
Assay type: cell-based, CV-1
Details: not given
Method in brief: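 Functional AR activity is read out by a luciferase reporter gene assay in mammalian cells transfected with the human AR gene. EC50 is derived from the response and reported as pEC50 (−log EC50).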

Structure (SMILES)	EC50 [nM]
CC(C)CC(O)(c1ccc(C#N)c(Cl)c1Cl)C(F)(F)F (stereo not drawn)	3.16
Cc1c(C(O)(C(C)C)C(F)(F)F)ccc(C#N)c1C(F)(F)F (stereo not drawn)	0.251
C=CC(O)(c1ccc(C#N)c(C(F)(F)F)c1)C(F)(F)F (stereo not drawn)	12.6
Cc1c(C(O)(C(F)(F)F)C(F)(F)F)ccc(C#N)c1Cl	20
CCC(O)(c1ccc(C#N)c(C(F)(F)F)c1)C(F)(F)F (stereo not drawn)	3.98
CC(C)(C)C(O)(c1ccc(C#N)c(Cl)c1)C(F)(F)F (stereo not drawn)	158
Cc1c(C(O)(c2cscn2)C(F)(F)F)ccc(C#N)c1C(F)(F)F (stereo not drawn)	5.89
Cc1c(C#N)ccc(C(C)(O)C(F)(F)F)c1C (stereo not drawn)	2510
N#Cc1ccc(C(O)(C2CC2)C(F)(F)F)cc1Cl (stereo not drawn)	0.398
CC(C)(C)CC(O)(c1ccc(C#N)c(Cl)c1Cl)C(F)(F)F (stereo not drawn)	3.16
Cc1c(C(O)(CC(C)(C)C)C(F)(F)F)ccc(C#N)c1Cl (stereo not drawn)	3.98
Cc1c(C(C)(C)C(O)C(F)(F)F)ccc(C#N)c1C(F)(F)F (stereo not drawn)	15.8
Cc1c(C(O)(c2ccco2)C(F)(F)F)ccc(C#N)c1C(F)(F)F (stereo not drawn)	0.251
N#Cc1ccc(C(O)(c2ccc(Cl)s2)C(F)(F)F)cc1C(F)(F)F (stereo not drawn)	20
N#Cc1ccc(C(O)(c2ccco2)C(F)(F)F)cc1C(F)(F)F (stereo not drawn)	1.26
Cc1c(C(O)(c2ccc(Cl)o2)C(F)(F)F)ccc(C#N)c1C(F)(F)F (stereo not drawn)	2.88
Cc1c(C(O)(C#CC2CC2)C(F)(F)F)ccc(C#N)c1Cl (stereo not drawn)	15.8
Cc1c(C#N)ccc(C(O)(C(C)C)C(F)(F)F)c1C (stereo not drawn)	12.6
Cc1c(C(O)(C2CCC2)C(F)(F)F)ccc(C#N)c1C(F)(F)F (stereo not drawn)	0.2
N#Cc1ccc(C(O)(c2ccc(Cl)o2)C(F)(F)F)cc1C(F)(F)F (stereo not drawn)	2.51
Cc1c(C(O)(C2CC2)C(F)(F)F)ccc(C#N)c1Cl (stereo not drawn)	0.2
Cc1c(C(O)(C(C)(C)C)C(F)(F)F)ccc(C#N)c1Cl (stereo not drawn)	79.4
C/C=C(\C)C(O)(c1ccc(C#N)c(C(F)(F)F)c1)C(F)(F)F (stereo not drawn)	39.8
N#Cc1ccc(C(O)(c2cscn2)C(F)(F)F)cc1C(F)(F)F (stereo not drawn)	2
CCC(O)(c1ccc(C#N)c(Cl)c1Cl)C(F)(F)F (stereo not drawn)	2.51
N#Cc1ccc(C(O)(c2nccs2)C(F)(F)F)cc1C(F)(F)F (stereo not drawn)	2

Structure (SMILES)	EC50 [nM]
N#Cc1ccc(C(O)(C2CCC2)C(F)(F)F)cc1C(F)(F)F (stereo not drawn)	1.58
N#Cc1ccc(C(O)(c2cocn2)C(F)(F)F)cc1C(F)(F)F (stereo not drawn)	1.26
Cc1c(C(O)(c2nccs2)C(F)(F)F)ccc(C#N)c1C(F)(F)F (stereo not drawn)	10.5
Cc1c(C(O)(c2ccc(Cl)s2)C(F)(F)F)ccc(C#N)c1C(F)(F)F (stereo not drawn)	5.62
CC(O)(c1ccc(C#N)c(Cl)c1Cl)C(F)(F)F (stereo not drawn)	63.1
Cc1c(C(O)(C2CC2)C(F)(F)F)ccc(C#N)c1C(F)(F)F (stereo not drawn)	0.0316
C=C(C)C(O)(c1ccc(C#N)c(C(F)(F)F)c1)C(F)(F)F (stereo not drawn)	31.6
Cc1c(C(O)(c2cocn2)C(F)(F)F)ccc(C#N)c1C(F)(F)F (stereo not drawn)	0.501
Cc1c(C(O)(C(F)(F)F)C(F)(F)F)ccc(C#N)c1C(F)(F)F	1.58
N#Cc1ccc(C(O)(C2CCC2)C(F)(F)F)c(Cl)c1Cl (stereo not drawn)	0.631
Cc1c(C#N)ccc(C(O)(CC(C)(C)C)C(F)(F)F)c1C (stereo not drawn)	20
Cc1c(C(C)(O)C(F)(F)F)ccc(C#N)c1C(F)(F)F (stereo not drawn)	3.98
Cc1c(C#N)ccc(C(O)(C2CC2)C(F)(F)F)c1C (stereo not drawn)	1.58
Cc1c(C(O)(C(C)C)C(F)(F)F)ccc(C#N)c1Cl (stereo not drawn)	0.794
CCC(O)(c1ccc(C#N)c(Cl)c1C)C(F)(F)F (stereo not drawn)	2
CC(C)C(O)(c1ccc(C#N)c(C(F)(F)F)c1)C(F)(F)F (stereo not drawn)	7.94
N#Cc1ccc(C(O)(C2CCCC2)C(F)(F)F)cc1Cl (stereo not drawn)	3.16
N#Cc1ccc(C(O)(CO)C(F)(F)F)cc1C(F)(F)F (stereo not drawn)	10000
N#Cc1ccc(C(O)(C2CC2)C(F)(F)F)c(Cl)c1Cl (stereo not drawn)	0.2
N#Cc1ccc(C(O)(C(F)(F)F)C(F)(F)F)cc1C(F)(F)F	15.8
CC(C)C(O)(c1ccc(C#N)c(Cl)c1)C(F)(F)F (stereo not drawn)	3.98
CC(C)C(O)(c1ccc(C#N)c(Cl)c1Cl)C(F)(F)F (stereo not drawn)	0.794
N#Cc1ccc(C(O)(C2CC2)C(F)(F)F)cc1C(F)(F)F (stereo not drawn)	0.158
N#Cc1ccc(C(O)(C2CCC2)C(F)(F)F)cc1Cl (stereo not drawn)	1.58
Cc1c(C(O)(C#CC(C)(C)C)C(F)(F)F)ccc(C#N)c1Cl (stereo not drawn)	79.4

System: not listed separately
Experiment: Kinetic aqueous solubility of the compound in PBS at pH 7.4 after 1 hr by chemiluminescent nitrogen detection method
Assay type: physicochemical
Details: read-out: Kinetic_solubility
Method in brief: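 High-throughput kinetic aqueous solubility at pH 7.4. The test compound is added from a DMSO stock, and dissolved compound is quantified by chemiluminescent nitrogen detection (CLND).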

Structure (SMILES)	solubility kinetic at 1 h [µM]
N#Cc1ccc(C(O)(C2CC2)C(F)(F)F)cc1Cl (stereo not drawn)	> 400
N#Cc1ccc(C(O)(c2cocn2)C(F)(F)F)cc1C(F)(F)F (stereo not drawn)	> 700
Cc1c(C(O)(C2CC2)C(F)(F)F)ccc(C#N)c1C(F)(F)F (stereo not drawn)	245 (≈ 79.2 µg/mL)
Cc1c(C(O)(c2cocn2)C(F)(F)F)ccc(C#N)c1C(F)(F)F (stereo not drawn)	> 400

System: not listed separately
Experiment: […] in iv dosed Wistar Han rat administered as single dose by LC-MS/MS analysis
Assay type: ADME, organism-based
Details: in vivo

Structure (SMILES)	clearance [mL/min/kg]
N#Cc1ccc(C(O)(C2CC2)C(F)(F)F)cc1Cl (stereo not drawn)	12
